Usually IC50 stands for the midpoint of a concentration-inhibition curve.

This passage reports IC50 results from ChEMBL document CHEMBL1143844, “Biochemical studies on the mechanism of human immunodeficiency virus type 1 reverse transcriptase resistance to 1-(beta-D-dioxolane)thymine triphosphate” (Antimicrob Agents Chemother, 2007).

For test [1], the target named is T1, Human immunodeficiency virus type 1 reverse transcriptase (Human immunodeficiency virus 1, UniProt Q72547). As to the kind of experiment: Inhibition of HIV1 LAI reverse transcriptase wild type in presence of 5 mM ATP by heteropolymeric DNA polymerase assay. In short, it runs like this:
(§1)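 Heteropolymeric DNA assay with 5 mM ATP added: immobilized 18-mer primer, 5′-A12-(GTCA)5 50-mer template, dATP/dGTP/dCTP/BrdUTP at 1.0 μM each, HEPES 50 mM pH 7.3, MgCl2 10 mM. RT 30–100 pM, incubated at 33°C for 180 min. NaOH strand separation, then anti-BrdU-AP detection at 405 nm. IC50 fitted from seven inhibitor concentrations; two to four runs in duplicate.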

A short description of test [2]: Inhibition of HIV1 reverse transcriptase 75I/77L/116Y/151M mutant in presence of 5 mM ATP by heteropolymeric DNA polymerase assay. Also noted: species or system Human immunodeficiency virus 1. A digest of the protocol:
(§2)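 Heteropolymeric DNA polymerase assay with ATP added at 5 mM. Purified HIV-1 RT at 30–100 pM acts on a plate-bound DNA primer with a 5′-A12-(GTCA)5-3′ template. dATP, dGTP, dCTP and BrdUTP at 1.0 μM each. Incubation 180 min at 33°C. BrdUMP incorporation read via anti-BrdU-AP at 405 nm after NaOH dehybridization. IC50 from seven inhibitor concentrations, at least two experiments in duplicate.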

A short description of test [3]: Inhibition of HIV1 reverse transcriptase wild type HXB2(a) in presence of 5 mM ATP by heteropolymeric DNA polymerase assay. Details: species or system Human immunodeficiency virus 1. In short, it runs like this: as §1
Test [4] in a line: Inhibition of HIV1 LAI reverse transcriptase 65R mutant in presence of 5 mM ATP by heteropolymeric DNA polymerase assay. Details: species or system Human immunodeficiency virus 1. A digest of the protocol: as §2
The nature of test [5]: Inhibition of HIV1 reverse transcriptase 41L/67N/70R/184V/210W/215Y mutant by heteropolymeric DNA polymerase assay. Details: species or system Human immunodeficiency virus 1. In short, it runs like this:
(§3)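 Purified p66/p51 HIV-1 RT, or p66 homodimer for 65R, at 30–100 pM (about 1.5–4.5 mU/well). Plate-bound 18-mer DNA primer on a 50-base 5′-A12-(GTCA)5-3′ DNA template. dATP, dGTP, dCTP and BrdUTP at 1.0 μM each, no ATP. Buffer: HEPES 50 mM pH 7.3, 10 mM MgCl2. Incubation 180 min at 33°C, NaOH dehybridization, anti-BrdU-AP tracer, A405. IC50 from seven inhibitor concentrations, at least two experiments in duplicate.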

A short description of test [6]: Inhibition of HIV1 reverse transcriptase 41L/67N/70R/210W/215Y mutant by heteropolymeric DNA polymerase assay. Also noted: species or system Human immunodeficiency virus 1. A digest of the protocol: as §3
Test [7] can be described thus: Inhibition of HIV1 reverse transcriptase wild type HXB2(a) by heteropolymeric DNA polymerase assay. Details: species or system Human immunodeficiency virus 1. In short, it runs like this: (§4)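 Heteropolymeric assay without ATP: plate-bound 18-mer DNA primer (~110 nM) with 50-mer 5′-A12-(GTCA)5 template (190 nM). dATP, dGTP, dCTP and BrdUTP at 1.0 μM each, in HEPES 50 mM pH 7.3, MgCl2 10 mM. RT 30–100 pM, 33°C for 180 min, then NaOH dehybridization and anti-BrdU-AP tracer read at 405 nm. IC50 from seven triphosphate concentrations; two to four runs in duplicate.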

Test [8] in a line: Inhibition of HIV1 reverse transcriptase 41L/69S-SG/184V/210W/215Y mutant in presence of 5 mM ATP by heteropolymeric DNA polymerase assay. Details: species or system Human immunodeficiency virus 1. In short, it runs like this:
as §2

A short description of test [9]: Inhibition of HIV1 reverse transcriptase 184V mutant by heteropolymeric DNA polymerase assay. Details: species or system Human immunodeficiency virus 1. In short, it runs like this:
as §3

Test [10] is described as follows: Inhibition of HIV1 LAI reverse transcriptase 65R mutant by heteropolymeric DNA polymerase assay. Also noted: species or system Human immunodeficiency virus 1. A digest of the protocol: as §3
A short description of test [11]: Inhibition of HIV1 reverse transcriptase 41L/69S-SG/210W/215Y mutant in presence of 5 mM ATP by heteropolymeric DNA polymerase assay. Also noted: species or system Human immunodeficiency virus 1. A digest of the protocol:
as §2

Test [12] concerns the target T1, Human immunodeficiency virus type 1 reverse transcriptase. As to the kind of experiment: Inhibition of HIV1 LAI reverse transcriptase wild type LAI by heteropolymeric DNA polymerase assay. In short, it runs like this:
as §4

Test [13] is described as follows: Inhibition of HIV1 reverse transcriptase 75I/77L/116Y/151M/184V mutant by heteropolymeric DNA polymerase assay. Details: species or system Human immunodeficiency virus 1. A digest of the protocol:
as §3

Test [14] can be described thus: Inhibition of HIV1 reverse transcriptase 75I/77L/116Y/151M/184V mutant in presence of 5 mM ATP by heteropolymeric DNA polymerase assay. Also noted: species or system Human immunodeficiency virus 1. A digest of the protocol:
as §2

The nature of test [15]: Inhibition of HIV1 reverse transcriptase 184V mutant in presence of 5 mM ATP by heteropolymeric DNA polymerase assay. Details: species or system Human immunodeficiency virus 1. In short, it runs like this:
as §2

A short description of test [16]: Inhibition of HIV1 reverse transcriptase 41L/67N/70R/184V/210W/215Y mutant in presence of 5 mM ATP by heteropolymeric DNA polymerase assay. Details: species or system Human immunodeficiency virus 1. In short, it runs like this: as §2
A short description of test [17]: Inhibition of HIV1 reverse transcriptase 75I/77L/116Y/151M mutant by heteropolymeric DNA polymerase assay. Also noted: species or system Human immunodeficiency virus 1. In short, it runs like this:
as §3

Test [18] in a line: Inhibition of HIV1 reverse transcriptase 41L/69S-SG/184V/210W/215Y mutant by heteropolymeric DNA polymerase assay. Also noted: species or system Human immunodeficiency virus 1. In short, it runs like this: as §3
Test [19] in a line: Inhibition of HIV1 pNL4-3 reverse transcriptase 115F mutant by heteropolymeric DNA polymerase assay. Also noted: species or system Human immunodeficiency virus 1. In short, it runs like this: as §3
Test [20] concerns the target T1, Human immunodeficiency virus type 1 reverse transcriptase. Briefly: Inhibition of HIV1 pNL4-3 reverse transcriptase wild type pNL4-3 by heteropolymeric DNA polymerase assay. A digest of the protocol: as §4
Test [21] is described as follows: Inhibition of HIV1 pNL4-3 reverse transcriptase 115F mutant in presence of 5 mM ATP by heteropolymeric DNA polymerase assay. Also noted: species or system Human immunodeficiency virus 1. In short, it runs like this: as §2
The nature of test [22]: Inhibition of HIV1 reverse transcriptase 41L/69S-SG/210W/215Y mutant by heteropolymeric DNA polymerase assay. Also noted: species or system Human immunodeficiency virus 1. A digest of the protocol: as §3
Test [23] deals with T1, Human immunodeficiency virus type 1 reverse transcriptase. As to the kind of experiment: Inhibition of HIV1 pNL4-3 reverse transcriptase wild type pNL4-3 in presence of 5 mM ATP by heteropolymeric DNA polymerase assay. In short, it runs like this: as §1

Each structure is given as a SMILES string.

As to `Nc1nc2c(ncn2[C@H]2CO[C@@H](COP(=O)(O)OP(=O)(O)OP(=O)(O)O)O2)c(=O)[nH]1`, the IC50 came to 200 nM in test [1]; 1.2 µM in [2]; 150 nM in [3]; 1.3 µM in [4]; 140 nM in test [5]; 110 nM in [6]. The half-inhibitory concentration (IC50) in test [7] is 120 nM; in test [8], 0.26 µM; in test [9], 200 nM; in test [10] it was 620 nM; in [11], 340 nM; in [12], 180 nM. For the same compound, the concentration for half-maximal inhibition (IC50) in test [13] is 7.2 µM; in [14] it was 2.4 µM; in test [15] it was 0.2 µM; in test [16] it was 190 nM; in test [17], 2.5 µM; in [18] it was 140 nM.

Regarding `Nc1nc(=O)c2ncn([C@H]3C=C[C@@H](COP(=O)(O)OP(=O)(O)OP(=O)(O)O)C3)c2[nH]1` [CARBOVIR 5'-TRIPHOSPHATE, (-)-], the 50% inhibitory concentration (IC50) in test [1] came out at 900 nM; in [19], 2600 nM; in test [2] it was 11 µM; in test [3], 1500 nM; in test [20], 1200 nM; in test [4], 5.5 µM. Moreover, the IC50 in [21] was 3.6 µM; in test [22], 900 nM; in test [5] it was 2700 nM; in test [6], 900 nM; in test [7] it was 1100 nM; in test [8], 6.4 µM. Further, the IC50 is 5500 nM in [9]; 5000 nM in test [10]; 5100 nM in [11]; 680 nM in [12]; 54 µM in test [13]; 18 µM in [14]. Moreover, the IC50 in [15] worked out at 8.4 µM; in [16], 4500 nM; in test [23] it was 1800 nM; in test [17], 6.6 µM; in test [18], 3400 nM.
